Only some compounds are listed: those with a hit (about 1.7% of all), similar ones and a draw of the others.
Pemphigus Ab inh: inhibitors of pemphigus antibody binding to DSG3, primary screen, biochemical, bead-based, flow cytometry, scFv-GFP; Desmoglein-3 (Homo sapiens), P32926; DSG3-coupled beads, scFv-anti-DSG3-GFP binding; active compounds read low; binding (percent of control), % at 10 µM; 0.48% of 310,000 active; AID 588358, 2011;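 active = binding more than 3 SD below its plate's average and above zero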;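 note: hits lower antibody fragment binding to DSG3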
Target sequence (P32926 whole entry, looked up, the tested form may be a part): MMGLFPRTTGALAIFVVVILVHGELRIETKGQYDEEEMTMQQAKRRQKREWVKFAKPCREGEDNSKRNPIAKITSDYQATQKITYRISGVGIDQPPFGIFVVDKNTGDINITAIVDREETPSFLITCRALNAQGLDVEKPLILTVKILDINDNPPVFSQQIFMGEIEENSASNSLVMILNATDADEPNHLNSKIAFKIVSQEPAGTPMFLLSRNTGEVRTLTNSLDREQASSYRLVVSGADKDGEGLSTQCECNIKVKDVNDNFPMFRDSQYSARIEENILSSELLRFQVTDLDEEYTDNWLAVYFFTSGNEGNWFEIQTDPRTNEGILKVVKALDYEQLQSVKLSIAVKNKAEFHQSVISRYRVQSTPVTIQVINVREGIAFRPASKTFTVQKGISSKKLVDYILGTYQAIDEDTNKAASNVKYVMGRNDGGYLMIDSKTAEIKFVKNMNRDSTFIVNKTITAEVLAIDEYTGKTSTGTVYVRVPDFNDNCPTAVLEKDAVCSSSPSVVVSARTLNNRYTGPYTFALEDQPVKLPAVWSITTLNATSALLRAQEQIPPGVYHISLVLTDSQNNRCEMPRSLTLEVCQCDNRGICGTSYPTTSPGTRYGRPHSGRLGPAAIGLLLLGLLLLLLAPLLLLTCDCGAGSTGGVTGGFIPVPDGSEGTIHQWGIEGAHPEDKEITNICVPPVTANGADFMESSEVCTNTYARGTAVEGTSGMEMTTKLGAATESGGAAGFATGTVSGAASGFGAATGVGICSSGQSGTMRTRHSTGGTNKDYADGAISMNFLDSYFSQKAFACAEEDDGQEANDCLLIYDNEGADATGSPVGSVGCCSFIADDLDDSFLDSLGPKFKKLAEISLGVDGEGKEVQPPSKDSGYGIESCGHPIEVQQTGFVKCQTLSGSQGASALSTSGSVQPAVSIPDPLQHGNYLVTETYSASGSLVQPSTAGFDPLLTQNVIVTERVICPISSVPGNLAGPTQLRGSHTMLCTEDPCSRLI
Vif inh: HIV Vif self-association inhibitors, primary screen, imaging, HEK293T, single point. HEK293T cells, Vif self-association by quenched fluorescence, 24 h. inhibition, % at 7.49 µM. 0.35% of 340,000 active; in the data active = inhibition above about 50%, passing the limit was not always enough
Myeloid diff MLP: induction of myeloid progenitor differentiation, primary screen, cell-based, flow cytometry, MLPCN library | ER-HoxA9 myeloid progenitors, lysozyme-GFP differentiation | calls only at 10 µM | 1% of 360,000 active;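 active = normalized GFP-positive differentiation at or above the plate's own cutoff, the solvent-only control mean plus 3 SD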;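 note: cells exposed to compound for four days before flow analysis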
T cell HTS: modulators of CD8 T cell-vesicle binding, primary screen, mouse 2C CD8+ T cells, flow cytometry | 2C CD8+ T cell-vesicle binding; active compounds read low | response (vesicle binding), % at 7 µM | 0.068% of 330,000 active;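 active = response, share of CD8 T cells binding vesicles, and their 90th percentile fluorescence all below set limits, cut at about 80% in these data, passing the limit was not always enough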;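 note: values below 100% mean blocked vesicle binding to the CD8+ T cells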
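Test system: purified 2C TCR transgenic mouse naive CD8+ T cells. Probe or stimulus: QL9-peptide-loaded Drosophila micro-vesicles bearing Ld, ICAM-1 and B7-1. Incubation: binding step 1.5 h, 37 °C, antibody labelling 20 min, ice. Measured by: flow cytometry of vesicle-bound cells.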
Myeloid diff: inducers of myeloid progenitor differentiation, confirmation, cell-based, GFP/Mac1 flow cytometry, cherry pick 01. shares compounds with Myeloid diff MLP. ER-HoxA9 myeloid progenitors, GFP/Mac1 double-positive flow. calls only. 2% of 2,300 active. AID 651706, 2012;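 active = share of green or green-and-red cells above 9 and 9% in run 1 or 4 and 3% in run 2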
GFP autofluor: counter-screen for myeloid differentiation promoters: compound fluorescence; 7.4% of 2,300 active; shares compounds with Myeloid diff MLP; fluorescence response, % (no concentration beside the values); AID 651707; ER-HoxA9 myeloid progenitors, no estrogen, GFP autofluorescence flow cytometry; vehicle wells 0%, positive control 100%;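 active = over 5% cells positive for green fluorescent reporter, or over 2% positive for both it and APC stain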;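 note: range taken on the double positive population between DMSO and positive control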
Numbers without * were called inactive; i = inactive; · = no result given; + = active, no number.

SMILES | Pemphigus Ab inh | Vif inh | Myeloid diff MLP | T cell HTS | Myeloid diff | GFP autofluor
COc1ccc(NC(=O)c2ccc([N+](=O)[O-])s2)c([N+](=O)[O-])c1 | 103.6 | 21.7 | i | 213.1 | i | 0.0
O=C(Oc1ccnc2cc(Cl)ccc12)N1CCOCC1 | 100.3 | -2.2 | i | 559.7 | i | 0.3
O=C(Nc1cc(Br)ccc1O)c1cc(-c2ccco2)on1 | 107.8 | -18.6 | i | 426.8 | i | 0.5
CCN(CC)c1ncnc2c1ncn2[C@H]1CN(Cc2ccc(OC)cc2)C[C@@H](CO)O1 | · | 2.5 | i | · | · | ·
O=C(NC1CC1)c1cccc(NC(=O)c2cnn(-c3ccccc3)n2)c1 | · | -0.7 | + | 560.3 | i | 4.5
CC[n+]1ccc(/C=C/c2ccc(N(C)C)cc2)c2ccccc21 | 103.6 | -24.4 | + | · | · | ·
COc1ccc2c(c1)C(CC(C)=O)N(c1ccc(-c3cccs3)cc1)C(c1ccsc1)=C2 (configuration not stated) | · | · | + | · | i | 0.0
O=C(Nc1ccc(N2CCOCC2)cc1)c1ccc([N+](=O)[O-])o1 | 109.4 | -9.4 | + | 309.8 | i | 0.0
COC(=O)c1cc(S(=O)(=O)N2CCOCC2)ccc1Sc1ccccc1N | 101.6 | · | i | 67.8 | i | 0.3
Cc1ccc(C)c(/C(O)=C2\C(=O)C(=O)N(CCCn3ccnc3)C2c2ccncc2)c1 (configuration not stated) | 104.7 | 19.9 | + | 201.7 | i | 0.3
O=C(NC1CCCC1)C1C(c2ccc(C(F)(F)F)cc2)=Nc2ccccc2N1C(=O)c1ccccc1 (configuration not stated) | · | · | i | · | · | ·
CC(=O)Nc1ccc(Nc2nc3ccccc3nc2NS(=O)(=O)c2ccc(Cl)c([N+](=O)[O-])c2)cc1 | 101.8 | -2.6 | i | · | · | ·
CC(C)Cc1nnc(NC(=O)c2ccc3c(c2)OCCO3)s1 | · | 16.7 | i | 429.1 | · | ·
CCCC#Cc1ccc2c(c1)O[C@H](CN(C)C(=O)CC1CC1)[C@H](C)CN([C@@H](C)CO)S2(=O)=O | · | -0.9 | i | · | · | ·
Cc1cc2ncn(-c3ncccc3[N+](=O)[O-])c2cc1C | 90.4 | 21.9 | i | 171.6 | · | ·
O=C(Cc1ccc(Cl)cc1)Nc1cccnc1Cl | 102.2 | -4.1 | i | · | · | ·
Cc1ccc(C(=O)CSc2nnc(-c3cccnc3)n2N)cc1 | 98.5 | -6.6 | i | 176.4 | i | 0.0
Cc1ccc(S(=O)(=O)Nc2ccccc2C(C(=O)OC(C)(C)C)C(=O)OC(C)(C)C)cc1 | · | · | i | · | · | ·
CC(C)CNC(=O)c1ccccc1SCC(=O)NC12CC3CC(CC(C3)C1)C2 | 128.9 | -7.6 | + | 273.8 | i | 3.8
Cc1cc(C)c(S(=O)(=O)Nc2nnc(C)s2)c(C)c1 | · | 14.9 | i | 294.8 | i | 0.3
COc1ccc(CCNC(=O)Nc2nc(C(N)C3CCCCC3)cs2)cc1OC (configuration not stated) | · | -3.3 | i | · | · | ·
Cc1ccc(C(=O)ON=C2CCN(S(=O)(=O)c3ccccc3)CC2)cc1 | · | · | i | 258.6 | i | 0.0
Cc1cc(Cl)ccc1C(O)c1ncc(-c2cccc3ccccc23)[nH]1 (configuration not stated) | · | -0.3 | i | · | · | ·
Cc1cc(/C=C2\SC(=S)N(C)C2=O)c(C)n1-c1cccc(O)c1 | 93.4 | -8.1 | + | 413.8 | i | 4.8
COc1ccc(N2CCN(C(=O)COC(=O)CCc3ccccc3OC)CC2)cc1 | 101.3 | -12.1 | i | 990.6 | · | ·
CC(=O)N(CCN(C(C)=O)c1ccccc1)c1ccccc1 | 104.0 | -4.8 | i | 509.4 | · | ·
OC[C@@H]1CN(CCNc2ccccc2)C[C@H](n2cnc3c(NCc4ccncc4)ncnc32)O1 | · | -2.4 | i | · | · | ·
COC(=O)[C@@]12C[C@@H](CC(=O)N3CCN(C(=O)C4CC4)CC3)C(=O)N(CCc3ccc(OC)c(OC)c3)C1=CCC(C)(C)C2 | · | · | i | · | · | ·
